ChEMBL document CHEMBL2062417, “Biotinylated quercetin as an intrinsic photoaffinity proteomics probe for the identification of quercetin target proteins” (Bioorg Med Chem, 2011)
Active and inactive are the calls of the source. The rule behind the calls is not given here.

Columns and labels:
[1] = species: Homo sapiens; experiment: Binding affinity to CK2 at 150 uM after 30 mins by silver staining based pull down assay
How it was run: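 CK2 (17.5–70 nM) was mixed with 150 μM BioQ in 400 μL 10 mM PBS pH 7.2 with protease inhibitors, with or without 10 mM MgCl2 and 2 μM ATP. Samples were irradiated 30 min on ice (320–400 nm, peak 365 nm) or left unirradiated. Capture was on streptavidin agarose for 1 h, with washes in lysis buffer or 2% SDS Tris buffer, then boiling, SDS-PAGE and silver staining.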

[2] = target: T1, Ubiquitin-like modifier-activating enzyme 1 (Homo sapiens) (UniProt P22314); experiment: Binding affinity to UBA1 in human Jurkat cells at 150 uM followed by UV irradiation for 30 mins with Wood's glass filtered medium pressure mercury arc light after cell lysis measured after denaturing wash by SDS-PAGE based pull down assay
T1 sequence (whole entry): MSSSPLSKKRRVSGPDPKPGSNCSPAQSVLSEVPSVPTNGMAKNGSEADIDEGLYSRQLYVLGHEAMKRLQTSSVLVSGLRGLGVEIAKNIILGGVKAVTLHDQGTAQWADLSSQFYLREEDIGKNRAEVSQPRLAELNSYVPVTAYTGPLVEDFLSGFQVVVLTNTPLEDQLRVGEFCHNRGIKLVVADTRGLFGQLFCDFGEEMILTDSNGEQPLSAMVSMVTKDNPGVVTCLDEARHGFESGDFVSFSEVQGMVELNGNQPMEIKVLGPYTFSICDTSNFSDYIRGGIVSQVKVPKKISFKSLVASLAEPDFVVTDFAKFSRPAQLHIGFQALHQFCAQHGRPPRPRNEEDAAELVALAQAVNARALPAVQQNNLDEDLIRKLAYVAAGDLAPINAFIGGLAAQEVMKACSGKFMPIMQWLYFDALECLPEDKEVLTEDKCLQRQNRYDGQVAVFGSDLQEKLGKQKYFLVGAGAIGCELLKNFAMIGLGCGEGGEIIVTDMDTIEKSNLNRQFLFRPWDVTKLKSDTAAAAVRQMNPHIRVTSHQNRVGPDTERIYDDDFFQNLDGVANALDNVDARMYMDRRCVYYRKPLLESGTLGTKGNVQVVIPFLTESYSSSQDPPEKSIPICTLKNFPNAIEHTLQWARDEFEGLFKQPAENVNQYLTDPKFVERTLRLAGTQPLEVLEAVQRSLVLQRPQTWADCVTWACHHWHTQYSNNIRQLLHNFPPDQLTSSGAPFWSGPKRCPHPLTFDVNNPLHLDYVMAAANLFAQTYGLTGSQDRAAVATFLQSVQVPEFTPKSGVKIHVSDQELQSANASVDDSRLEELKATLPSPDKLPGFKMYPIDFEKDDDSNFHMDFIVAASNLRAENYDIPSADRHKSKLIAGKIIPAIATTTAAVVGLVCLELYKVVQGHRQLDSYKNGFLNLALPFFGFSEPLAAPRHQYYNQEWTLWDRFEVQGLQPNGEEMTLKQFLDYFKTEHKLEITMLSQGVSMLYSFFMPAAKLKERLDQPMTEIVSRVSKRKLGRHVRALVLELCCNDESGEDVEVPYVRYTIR
How it was run: (§1)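 Jurkat cells were grown in RPMI with 10% FBS (about 15×10^6 cells) and treated 2 h with 150 μM BioQ in 3% aqueous DMSO. They were heat-shocked at 43 °C for 30 min, recovered 1 h at 37 °C, and UV-irradiated (320–400 nm, peak 365 nm, 30 min, 4 °C) before or after sonication lysis. Streptavidin-agarose capture ran 1 h. Beads were washed ≥3× with lysis buffer or 2% SDS Tris pH 7.4, boiled, run on 12% SDS-PAGE and silver-stained.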

[3] = target: ATP synthase F(1) complex subunit beta, mitochondrial (Homo sapiens) (UniProt P06576); experiment: Binding affinity to ATP5B in human Jurkat cells at 150 uM followed by UV irradiation for 30 mins with Wood's glass filtered medium pressure mercury arc light after cell lysis measured after denaturing wash by SDS-PAGE based pull down assay; how it was run: as §1
Sequence of ATP synthase F(1) complex subunit beta, mitochondrial (Homo sapiens) (P06576 whole entry, one chain of several): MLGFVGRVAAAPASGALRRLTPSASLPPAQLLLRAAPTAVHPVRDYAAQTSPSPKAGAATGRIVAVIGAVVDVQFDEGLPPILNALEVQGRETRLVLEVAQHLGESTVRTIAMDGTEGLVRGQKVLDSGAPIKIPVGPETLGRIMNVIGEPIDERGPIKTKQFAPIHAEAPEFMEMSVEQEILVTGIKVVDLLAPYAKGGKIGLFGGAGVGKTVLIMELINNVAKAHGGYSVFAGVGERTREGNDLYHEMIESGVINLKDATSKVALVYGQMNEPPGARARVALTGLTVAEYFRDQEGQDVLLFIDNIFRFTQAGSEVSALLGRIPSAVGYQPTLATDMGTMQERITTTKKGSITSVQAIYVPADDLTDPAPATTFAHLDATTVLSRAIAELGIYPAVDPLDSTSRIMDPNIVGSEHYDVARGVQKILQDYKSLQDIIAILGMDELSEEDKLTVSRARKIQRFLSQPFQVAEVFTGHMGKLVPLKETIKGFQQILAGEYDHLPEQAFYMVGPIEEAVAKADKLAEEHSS

[4] = target: Eukaryotic translation initiation factor 3 subunit F (Homo sapiens) (UniProt O00303); experiment: Binding affinity to EIF3F in human Jurkat cells at 150 uM followed by UV irradiation for 30 mins with Wood's glass filtered medium pressure mercury arc light prior to cell lysis measured after denaturing wash by SDS-PAGE based pull down assay; how it was run: as §1
Sequence of Eukaryotic translation initiation factor 3 subunit F (Homo sapiens) (O00303 whole entry): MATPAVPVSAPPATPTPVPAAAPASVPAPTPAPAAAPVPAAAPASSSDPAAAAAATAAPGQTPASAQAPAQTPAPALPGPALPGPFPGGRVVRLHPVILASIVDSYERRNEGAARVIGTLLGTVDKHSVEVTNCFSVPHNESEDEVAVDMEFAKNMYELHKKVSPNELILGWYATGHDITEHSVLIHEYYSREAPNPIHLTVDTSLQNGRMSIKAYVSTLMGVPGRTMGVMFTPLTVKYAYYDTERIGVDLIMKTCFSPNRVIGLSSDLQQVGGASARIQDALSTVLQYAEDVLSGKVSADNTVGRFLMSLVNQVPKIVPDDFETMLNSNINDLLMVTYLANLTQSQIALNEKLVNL

## O=C(CCCC[C@@H]1SC[C@@H]2NC(=O)N[C@@H]21)NCCOCCOCCNC(=O)COc1cc(O)c2c(=O)c(O)c(-c3ccc(O)c(O)c3)oc2c1
[1]
  Activity: inactive
[2]
  Activity: Active
[3]
  Activity: Active
[4]
  Activity: Active
